ChEMBL document CHEMBL1145749, “Inhibition of human immunodeficiency virus reverse transcriptase by synadenol triphosphate and its E-isomer” (J Med Chem, 2003)

Columns and labels:
[1] = target: Human immunodeficiency virus type 1 reverse transcriptase (Human immunodeficiency virus 1, UniProt Q72547); experiment: Inhibitory activity against HIV-1 Reverse transcriptase wild-type (RT wt)
Procedure, shortened: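 Recombinant HIV-1 RT (wild-type, M184V or M184I) was expressed in E. coli JM109 with 1 mM IPTG for 5 h, then purified on Q and SP columns to >90% purity. Assay used MS2 RNA/22A DNA primer in 50 mM Tris-HCl pH 7.8, 6 mM MgCl2, 150 mM KCl and 0.01% Triton X-100. Synthesis was distributive, with [3H]dATP as the only nucleotide, at 37 °C. Timed aliquots were spotted on DE81 and counted by scintillation. Ki came from the abscissa intercept of the Lineweaver–Burk replot. Ratio was Ki over dATP Km.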

[2] = target: Human immunodeficiency virus type 1 reverse transcriptase (Human immunodeficiency virus 1, UniProt Q72547, M184V); experiment: Inhibitory activity against HIV-1 reverse transcriptase (RT M184V)
Procedure, shortened: (§1)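 Recombinant HIV-1 RT M184V or M184I was expressed in E. coli JM109 (1 mM IPTG, 5 h), purified over Q and SP columns to >90%. The template-primer was MS2 RNA/22A DNA in 50 mM Tris-HCl pH 7.8, 6 mM MgCl2, 150 mM KCl, 0.01% Triton X-100, with [3H]dATP as the sole nucleotide (distributive mode). Reactions were enzyme-started at 37 °C and sampled 4–5 times onto DE81 filters. Ki came from the abscissa intercept of the Lineweaver–Burk replot.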

[3] = target: Human immunodeficiency virus type 1 reverse transcriptase (Human immunodeficiency virus 1, UniProt Q72547, M184I); experiment: Inhibitory activity against HIV-1 reverse transcriptase (RT M184I); procedure, shortened: as §1

Row | Ki [1] | Structure (SMILES) | Ki [2] | Ki [3]
1 | 320 nM | Nc1ncnc2c1ncn2/C=C1/CC1COP(=O)(O)OP(=O)(O)OP(=O)(O)O (stereo not given) |  | 
2 | 10000 nM | Nc1ncnc2c1ncn2/C=C1\CC1COP(=O)(O)OP(=O)(O)OP(=O)(O)O (stereo not given) |  | 

Row | Structure (SMILES) | Ki [1] | Ki [2] | Ki [3]
3 | Nc1ncnc2c1ncn2[C@H]1CC[C@@H](COP(=O)(O)OP(=O)(O)OP(=O)(O)O)O1 [DDA-TRIPHOSPHATE] | 510 nM | 500 nM | 1200 nM
